Series [1] deals with T1, Sodium- and chloride-dependent glycine transporter 1 (Rattus norvegicus) (UniProt P28572).
T1 sequence (whole entry): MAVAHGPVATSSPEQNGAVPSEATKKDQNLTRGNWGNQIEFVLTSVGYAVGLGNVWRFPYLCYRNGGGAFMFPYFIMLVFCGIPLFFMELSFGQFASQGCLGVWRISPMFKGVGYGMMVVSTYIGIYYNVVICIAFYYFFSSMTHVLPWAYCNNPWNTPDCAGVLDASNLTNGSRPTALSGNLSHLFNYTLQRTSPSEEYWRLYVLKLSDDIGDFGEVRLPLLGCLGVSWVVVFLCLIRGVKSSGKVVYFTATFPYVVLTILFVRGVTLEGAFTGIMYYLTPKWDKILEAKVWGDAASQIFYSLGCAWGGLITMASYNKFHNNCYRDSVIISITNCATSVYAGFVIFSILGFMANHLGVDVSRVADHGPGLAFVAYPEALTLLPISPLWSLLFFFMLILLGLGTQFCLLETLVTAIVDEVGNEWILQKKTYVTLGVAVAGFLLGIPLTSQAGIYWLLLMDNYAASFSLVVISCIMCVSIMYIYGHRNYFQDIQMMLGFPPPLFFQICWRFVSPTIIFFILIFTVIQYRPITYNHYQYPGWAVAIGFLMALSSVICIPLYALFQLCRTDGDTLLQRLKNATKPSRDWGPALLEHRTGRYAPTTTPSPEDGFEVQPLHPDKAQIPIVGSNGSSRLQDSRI
The series can be described thus: Binding affinity to GlyT1 in rat brain hippocampus at 0.03 to 0.04 nM preincubated for 20 mins in binding buffer before compound addition measured after 30 mins by autoradiography in presence of 0.01 mM GlyT1 inhibitor SSR504734 relative to control. Conditions: tested as the 125I-labelled form. Format: tissue-based. The method in brief:
(§1)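 Rat brain sagittal sections (20 µm) preincubated 20 min at 25 °C in Tris-HCl buffer pH 7.5 (NaCl, KCl, MgCl2, CaCl2), then 30 min at 25 °C with [125I] tracer (100 kBq, 0.03–0.04 nM) plus competitor (10 µM; glycine 1 or 10 mM). Cold washes, imaging plate 3 days, ROI PSL minus background per mm². % control from ≥triplicate slices, three rats.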

In series [2] the target is T1, Sodium- and chloride-dependent glycine transporter 1 (Rattus norvegicus). The series can be described thus: Binding affinity to GlyT1 in rat brain midbrain at 0.03 to 0.04 nM preincubated for 20 mins in binding buffer before compound addition measured after 30 mins by autoradiography in presence of 10 mM GlyT1 substrate glycine relative to control. As to conditions: tested as the 125I-labelled form. The format is tissue-based.

For series [3], the system named is Mus musculus. The series can be described thus: In vivo binding affinity to GlyT1 in ddY mouse brain cerebellum at 200 kBq, iv after 60 mins by autoradiography relative to control. The format is functional, organism-based. As to conditions: tested as the 125I-labelled form. The method in brief: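 Ex vivo autoradiography in mice given 200 kBq [125I]tracer i.v. and killed at 60 min. Brains were removed, frozen on dry ice and cut into 20 µm sagittal cryosections, which were exposed to an imaging plate for 7 days. Regional signal was quantified as PSL/mm² (n = 5) and compared to control by Kruskal–Wallis with Dunn's post-test.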

The subject of series [4] is Mus musculus. In words: In vivo binding affinity to GlyT1 in ddY mouse brain striatum at 33.3 kBq, iv after 30 mins in presence of N-Me-SSR504734 2 mg/kg, iv administered 15 mins prior to compound administration relative to control. The format is functional, organism-based. On the set-up: dose 2 mg/kg. As to conditions: tested as the 125I-labelled form.
Series [5] deals with Mus musculus. In words: In vivo binding affinity to GlyT1 in ddY mouse brain striatum at 200 kBq, iv after 60 mins by autoradiography relative to control. Format: functional, organism-based. As to conditions: tested as the 125I-labelled form.
The test system of series [6] is Mus musculus. The series can be described thus: In vivo binding affinity to GlyT1 in ddY mouse brain thalamus at 200 kBq, iv after 60 mins by autoradiography relative to control. The format is functional, organism-based. Conditions: tested as the 125I-labelled form.
In series [7] the target is T1, Sodium- and chloride-dependent glycine transporter 1 (Rattus norvegicus). In words: Binding affinity to GlyT1 in rat brain corpus callosum at 0.03 to 0.04 nM preincubated for 20 mins in binding buffer before compound addition measured after 30 mins by autoradiography in presence of 1 mM GlyT1 substrate glycine relative to control. Conditions: tested as the 125I-labelled form. The format is tissue-based. The gist of the method: as §1

For series [8] the target is unchanged. In words: Binding affinity to GlyT1 in rat brain striatum at 0.03 to 0.04 nM preincubated for 20 mins in binding buffer before compound addition measured after 30 mins by autoradiography in presence of 0.01 mM GlyT1 inhibitor HPCP relative to control. The format is tissue-based. Conditions: tested as the 125I-labelled form.
Series [9] shares this target. The series can be described thus: Binding affinity to GlyT1 in rat brain corpus callosum at 0.03 to 0.04 nM preincubated for 20 mins in binding buffer before compound addition measured after 30 mins by autoradiography in presence of 0.01 mM NMDA receptor glycine site antagonist L-701,324 relative to control. Format: tissue-based. As to conditions: tested as the 125I-labelled form. The gist of the method: as §1

For series [10] the target is unchanged. In words: Binding affinity to GlyT1 in rat brain midbrain at 0.03 to 0.04 nM preincubated for 20 mins in binding buffer before compound addition measured after 30 mins by autoradiography in presence of 0.01 mM GlyT2 inhibitor ORG25543 relative to control. Format: tissue-based. Conditions: tested as the 125I-labelled form. The method in brief:
as §1

Series [11] has the same target. In words: Binding affinity to GlyT1 in rat brain hippocampus at 0.03 to 0.04 nM preincubated for 20 mins in binding buffer before compound addition measured after 30 mins by autoradiography in presence of 0.01 mM GlyT1 inhibitor HPCP relative to control. Conditions: tested as the 125I-labelled form. Format: tissue-based. The method in brief: as §1
For series [12] the target is unchanged. In words: Binding affinity to GlyT1 in rat brain cerebral cortex at 0.03 to 0.04 nM preincubated for 20 mins in binding buffer before compound addition measured after 30 mins by autoradiography in presence of 1 mM GlyT1 substrate glycine relative to control. The format is tissue-based. As to conditions: tested as the 125I-labelled form. The method in brief: as §1

For series [13] the target is unchanged. The series can be described thus: Binding affinity to GlyT1 in rat brain hippocampus at 0.03 to 0.04 nM preincubated for 20 mins in binding buffer before compound addition measured after 30 mins by autoradiography in presence of 10 mM GlyT1 substrate glycine relative to control. The format is tissue-based. As to conditions: tested as the 125I-labelled form. The gist of the method:
as §1

Series [14] shares this target. The series can be described thus: Binding affinity to GlyT1 in rat brain striatum at 0.03 to 0.04 nM preincubated for 20 mins in binding buffer before compound addition measured after 30 mins by autoradiography in presence of 0.01 mM GlyT1 inhibitor ALX5407 relative to control. Format: tissue-based. Conditions: tested as the 125I-labelled form.
The subject of the next series is Stomach. In words: Drug uptake in ddY mouse stomach at 11.1 kBq, iv after 180 min by gamma counting. Conditions: in vivo, 3 h. Format: ADME, organism-based. The method in brief: (§2)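 Male ddY mice (6 weeks, 30–35 g) were given about 11.1 kBq of [125I]tracer in 0.1 mL i.v. via the tail vein. At each time point the animals were killed and organs dissected, weighed and gamma-counted. Uptake is expressed as % injected dose per gram of tissue, mean ± SD, n = 5–6.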

A further series has as its system Kidney. The series can be described thus: Drug uptake in ddY mouse kidney at 11.1 kBq, iv after 5 min by gamma counting. Conditions: in vivo. The format is ADME, organism-based. The gist of the method: as §2
Series [15] in a line: Metabolic stability in ddY mouse brain assessed as compound remaining at 185 kBq after 60 mins by radio-TLC. As to conditions: read-out: Stability. The format is ADME, tissue-based.
For the next series, the system named is Pancreas. In words: Drug uptake in ddY mouse pancreas at 11.1 kBq, iv after 60 min by gamma counting. The format is ADME, organism-based. As to conditions: in vivo, 1 h. The gist of the method:
as §2

The structures appear in SMILES notation. Activity calls are given as the source filed them. No cut-off for these calls is given here.

Turning to `CN1CCCC[C@H]1[C@@H](NC(=O)c1cccc(C(F)(F)F)c1I)c1ccccc1`, the Activity was determined as 46.3% in series [1]; 52.1% in series [2]; 94.1% in series [7]; 31.8% in [8]; 92.5% in [9]; 115% in series [10]. In addition, the Activity in series [11] came to 55.9%; in series [12] it was 89.6%; in [13], 71.5%; in series [14], 46.7%. Further, the outcome in the series on Mus musculus [3], with Mus musculus [4] and in the series on Mus musculus [6] was Active. Further, in the series on Mus musculus [5], the outcome was inactive.
Take `CN1CCCC[C@H]1[C@@H](NC(=O)c1cccc(C(F)(F)F)c1[125I])c1ccccc1`: the results for the Drug uptake in the series with Stomach, in the series on Kidney and in the series with Pancreas were 12.73 % ID/g, 10.71 % ID/g and 9.51 % ID/g, respectively. Moreover, in [15], the remaining at 1 h stood at 89%.

The record behind these values is ChEMBL document CHEMBL1938298, “Synthesis and characterization of [¹²⁵I]2-iodo N-[(S)-{(S)-1-methylpiperidin-2-yl}(phenyl)methyl]3-trifluoromethyl-benzamide as novel imaging probe for glycine transporter 1” (Bioorg Med Chem, 2011).
